Data set [1] is described as follows: Effect on fluorescence read out during PTP1B enzymatic reaction compound treated post enzyme-substrate reaction and susequent H2O2-mediated enzyme deactivation. In short, it runs like this: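 Read-out counter assay. PTP1B (aa 1–298) turned over DifMUP first, then the enzyme was deactivated with H2O2 and compound added. A drop in fluorescence (Ex 360/Em 450 nm) marks interference with the read-out. Concentration–response format.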

For data set [2], the target named is T1, Tyrosine-protein phosphatase non-receptor type 1 (Homo sapiens) (UniProt P18031).
T1 sequence (whole entry): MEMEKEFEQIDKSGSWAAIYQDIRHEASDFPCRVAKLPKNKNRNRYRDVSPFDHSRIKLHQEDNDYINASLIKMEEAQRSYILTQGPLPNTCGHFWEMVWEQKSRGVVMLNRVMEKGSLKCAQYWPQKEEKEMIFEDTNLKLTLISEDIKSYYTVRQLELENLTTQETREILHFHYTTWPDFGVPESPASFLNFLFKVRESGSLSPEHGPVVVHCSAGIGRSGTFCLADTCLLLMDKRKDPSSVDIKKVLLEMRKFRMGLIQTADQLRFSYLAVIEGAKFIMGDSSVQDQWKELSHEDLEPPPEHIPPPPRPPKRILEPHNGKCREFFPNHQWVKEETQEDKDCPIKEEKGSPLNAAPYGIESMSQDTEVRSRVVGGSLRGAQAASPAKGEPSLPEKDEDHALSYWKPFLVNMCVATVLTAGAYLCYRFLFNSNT
The data set is described as follows: (§1) Inhibition of PTP1B (1 to 298 residues) (unknown origin) using DifMUP as substrate preincubated for 30 mins followed by substrate addition and measured after 30 mins by fluorescence assay. Put shortly:
(§2)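 PTP1B catalytic domain (aa 1–298, 5 nM final) preincubated with compound (diluted in DMSO) 30 min at RT in the dark. DifMUP (30 μM final) added, 30 min at RT. Stopped with H2O2 (0.5% final), 30 min RT. Fluorescence read at Ex 360/Em 450 nm. Buffer: 50 mM citrate pH 6.0, 100 mM NaCl, 1 mM EDTA, 0.1 mM DTT, 0.01% Brij35.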

Data set [3] deals with T2, Tyrosine-protein phosphatase non-receptor type 1 (Homo sapiens, UniProt P18031).
T2 sequence (P18031 whole entry): T1 sequence (whole entry)
The data set is described as §1. In short, it runs like this:
as §2

The nature of data set [4]: Self-aggregating behavior of compound at 32 to 500 uM by 1D-1H NMR method. Format: physicochemical. Put shortly: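 Self-association check by 1D 1H NMR. Dilution series from 500 to 32 μM compound in 5 mM TRIS pH 7.4, 50 mM NaCl, 5% DMSO-d6. Concentration-dependent shifts of aromatic resonances were monitored.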
Data set [5] has as its target T1, Tyrosine-protein phosphatase non-receptor type 1 (Homo sapiens). The data set is described as follows: Reversible inhibition of PTP1B (1 to 298 residues) (unknown origin) using 10 fold excess DifMUP as substrate preincubated for 30 mins followed by substrate addition and measured after 30 mins by fluorescence assay.
The target in data set [6] is T2, Tyrosine-protein phosphatase non-receptor type 1. The data set is described as follows: Competitive inhibition of PTP1B (1 to 298 residues) (unknown origin) using 60 uM DifMUP as substrate preincubated for 30 mins followed by substrate addition and measured after 30 mins by fluorescence assay. In short, it runs like this:
(§3)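 PTP1B aa 1–298 (5 nM final) preincubated with compound 30 min at RT in the dark, then DifMUP added, 30 min at RT. Stopped with 0.5% final H2O2, 30 min. Fluorescence read at Ex 360/Em 450 nm. Buffer: citrate pH 6.0, NaCl, EDTA, DTT, Brij35.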

For data set [7] the target is unchanged. The data set is described as follows: Competitive inhibition of PTP1B (1 to 298 residues) (unknown origin) using 30 uM DifMUP as substrate preincubated for 30 mins followed by substrate addition and measured after 30 mins by fluorescence assay. In short, it runs like this:
as §2

A short description of data set [8]: Intrinsic redox activity of compound after 60 mins in presence of resazurin/DTT.
Data set [9] deals with T2, Tyrosine-protein phosphatase non-receptor type 1. The data set is described as follows: Competitive inhibition of PTP1B (1 to 298 residues) (unknown origin) using 15 uM DifMUP as substrate preincubated for 30 mins followed by substrate addition and measured after 30 mins by fluorescence assay. In short, it runs like this:
as §3

Molecules are shown by their SMILES. Active and inactive are the calls of the source. The rule behind the calls is not given here.

With `O=C(O)C(=O)Nc1sc2c(c1C(=O)O)CCNC2`, the result in data set [1] was inactive.

For the compound `Cc1c(C)c2c(c(C)c1O)CC[C@@](C)(CCC[C@H](C)CCC[C@H](C)CCCC(C)C)O2`, in [2], the inhibition entry was “inactive”.

In general, IC50 refers to the point on the concentration scale where inhibition reaches its midpoint. Higher therefore signals lower potency. In the case of `COc1ccc2cc3[n+](cc2c1OC)CCc1cc2c(cc1-3)OCO2` [BERBERINE], the outcome in [1] was Active. Besides, in data set [3], the IC50 is 67 µM. The result in [4] was Active.

As to `Cc1c(C)c2c(c(C)c1OC(=O)CCC(=O)O)CCC(C)(C)O2`, in data set [2], the inhibition result is “inactive”.

For the compound `CC(=O)Oc1c(C)c(C)c2c(c1C)CC[C@@](C)(CCC[C@H](C)CCC[C@H](C)CCCC(C)C)O2`, in data set [2], the inhibition entry was “inactive”.

As to `Cc1c(C)c2c(c(C)c1OC(=O)CCC(=O)O)CC[C@@](C)(CCC[C@H](C)CCC[C@H](C)CCCC(C)C)O2` [(+)-ALPHA-TOCOPHERYL SUCCINATE], the result in data set [1] and in [8] was inactive. Moreover, the IC50 in data set [3] is 20 µM; in data set [6], 45.6 µM; in data set [7], 39 µM; in data set [9] it was 25.1 µM. The inhibition entry in data set [5] is “Active”.

Consider `COc1cc2c(cc1OC)-c1cc3ccc(OC)c(OC)c3c[n+]1CC2` [PALMITINE], for which, in data set [1], the outcome was Active. Also, in [3], the IC50 came out at 234 µM.

As for `CN(C)c1ccc2nc3ccc(=[N+](C)C)cc-3sc2c1`, the inhibition result in [2] was “Active”.

Values taken from ChEMBL document CHEMBL4261523, “PAIN-less identification and evaluation of small molecule inhibitors against protein tyrosine phosphatase 1B” (Medchemcomm, 2017).
